The test system of one data set is Human betaherpesvirus 5. Nature of the data set: Antiviral activity against Human cytomegalovirus (AD169 strain). It counts as functional. To be noted: read-out: ID50 (the source's name). In a few lines: (§1)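 WI-38 monolayers were infected, with virus adsorbed for 1–2 h. They were then overlaid with EMEM maintenance medium (1% carboxymethyl cellulose, 2.5% FBS) containing duplicate drug dilutions. Monolayers were stained after 4–6 days at 37 °C. ID50 was taken as the concentration giving 50% plaque reduction versus virus controls. Titrations were done in duplicate.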

The test system of data set [1] is Human alphaherpesvirus 1. Nature of the data set: Antiviral activity against Herpes simplex virus-1 (Schooler strain). To be noted: read-out: ID50 (the source's name). Type of data set: functional. In outline: as §1
The subject of the next data set is Human alphaherpesvirus 3. Kind of data set: Antiviral activity against Varicella zoster virus (Ellen strain). It counts as functional. To be noted: read-out: ID50 (the source's name). In a few lines:
as §1

Data set [2] relates to Human alphaherpesvirus 1. Kind of data set: Antiviral activity against Herpes simplex virus-1 (Schooler). It counts as functional. To be noted: read-out: ID50 (the source's name). In a few lines: as §1
For another data set, the system named is Human alphaherpesvirus 2. Kind of data set: Antiviral activity against Herpes simplex virus-2 (thymidine kinase deficient strains isolated as BVaraU resistant mutants of HSV-1 (KOS)). To be noted: read-out: ID50 (the source's name). Type of data set: functional.
Data set [3] in a line: Antiviral activity against Herpes simplex virus-1 (KOS strain). Type of data set: functional. To be noted: Human alphaherpesvirus 1; read-out: ID50 (the source's name). In outline: as §1
For data set [4], the system named is Human alphaherpesvirus 1. Kind of data set: Antiviral activity against Herpes simplex virus-1 (thymidine kinase deficient strains isolated as BVaraU resistant mutants of HSV-1 (KOS)). To be noted: read-out: ID50 (the source's name). Type of data set: functional. In outline:
as §1

The test system of data set [5] is Mus musculus. Kind of data set: Protective dose against Herpes simplex virus type type -1 infection in mice at 200 mg/kg. Type of data set: functional. To be noted: read-out: PD50. In a few lines:
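Female Swiss-Webster mice (20–23 g), 10 per group, infected intraperitoneally with 10^3 PFU HSV-1 strain Schooler (Vero freeze-thaw extract) in 0.3% BSA-PBS. Subcutaneous dosing in PBS twice daily from 1 h postinfection for 5 days, 12.5–200 mg/kg/day. Survival scored over 21 days; PD50 from survival by probit analysis.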

Data set [6] relates to Mus musculus. Kind of data set: Protective dose against Herpes simplex virus type type -2 infection in mice at 200 mg/kg. Type of data set: functional. To be noted: read-out: PD50. In outline:
(§2)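 Female Swiss-Webster mice (20–23 g), 10 per group, infected intraperitoneally with 10^6 PFU HSV-2 strain Curtis (Vero freeze-thaw extract) in 0.3% BSA-PBS. Drug given subcutaneously in PBS twice daily from 1 h postinfection for 5 days, doses 12.5–200 mg/kg/day. Survival followed 21 days; PD50 by probit analysis; mean day of death by Student's t-test versus placebo.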

For data set [7], the system named is WI-38. Kind of data set: Tested for growth inhibition againstWI-38 cells. To be noted: Homo sapiens, read-out: ID50 (the source's name). It counts as functional. In a few lines: (§3)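 WI-38 cells seeded at 1.2 × 10^6 per well, incubated overnight at 37 °C, then refed with growth medium (EMEM, 10% FBS) holding serial drug dilutions or none, for 3 more days at 37 °C. Quadruplicate cultures per concentration trypsinized and counted daily for viable cells by trypan blue exclusion.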

For a further data set, the system named is Vaccinia virus. Nature of the data set: Antiviral activity against vaccinia virus (CL strain). Type of data set: functional. To be noted: Orthopoxvirus vaccinia; read-out: ID50 (the source's name).
Data set [8] relates to Mus musculus. Kind of data set: Number of survivors against Herpes simplex virus type-1 infection in mice at 100 mg/kg/day out of total 10 tested. Type of data set: functional. In a few lines:
(§4)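 Female Swiss-Webster mice (20–23 g, 10 per group) were infected ip with 10^3 PFU HSV-1 Schooler in 0.3% BSA-PBS. Drug was given sc twice daily in PBS, starting 1 h postinfection, for 5 days. Survival was followed for 21 days. Mean day of death of dead animals was compared with placebo-treated infected controls by Student's t-test.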

The test system of data set [9] is Mus musculus. Nature of the data set: Number of survivors against Herpes simplex virus type-1 infection in mice at 150 mg/kg/day out of total 10 tested. It counts as ADME, organism-based. To be noted: in vivo. In outline:
as §4

Data set [10] relates to Mus musculus. Kind of data set: Number of survivors against Herpes simplex virus type-1 infection in mice at 200 mg/kg/day out of total 10 tested. Type of data set: functional. In outline: as §4
Data set [11] concerns Mus musculus. Nature of the data set: Number of survivors against Herpes simplex virus type-1 infection in mice at 25 mg/kg/day out of total 10 tested. Type of data set: functional. In a few lines: as §4
The test system of data set [12] is Mus musculus. Nature of the data set: Number of survivors against Herpes simplex virus type-2 infection in mice at 100 mg/kg/day out of total 10 tested. It counts as functional. In outline:
(§5)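 Female Swiss-Webster mice (20–23 g, 10 per group) were infected ip with 10^6 PFU HSV-2 Curtis in 0.3% BSA-PBS. Dosing was sc twice daily in PBS from 1 h postinfection for 5 days. Survival was recorded over 21 days. Mean day of death was computed for dead mice and compared with placebo-treated infected controls by Student's t-test.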

The test system of data set [13] is Mus musculus. Nature of the data set: Number of survivors against Herpes simplex virus type-2 infection in mice at 12.5 mg/kg/day out of total 10 tested. Type of data set: functional. In a few lines: as §5
Data set [14] relates to Mus musculus. Nature of the data set: Number of survivors against Herpes simplex virus type-2 infection in mice at 200 mg/kg/day out of total 10 tested. It counts as functional. In outline:
as §5

For data set [15], the system named is Mus musculus. Kind of data set: Number of survivors against Herpes simplex virus type-2 infection in mice at 25 mg/kg/day out of total 10 tested. It counts as functional. In a few lines: as §2
Data set [16] relates to Mus musculus. Nature of the data set: Day of death in lethal test against herpes simplex virus type-1 at 100 mg/kg/day. Type of data set: ADME, organism-based. To be noted: in vivo. In a few lines:
as §4

The test system of data set [17] is Mus musculus. Kind of data set: Day of death in lethal test against herpes simplex virus type-1 at 12.5 mg/kg/day. To be noted: in vivo. It counts as ADME, organism-based. In a few lines:
as §4

Data set [18] concerns Mus musculus. Nature of the data set: Day of death in lethal test against herpes simplex virus type-1 at 150 mg/kg/day. Type of data set: functional. In outline: as §4
Data set [19] deals with Mus musculus. Kind of data set: Day of death in lethal test against herpes simplex virus type-1 at 50 mg/kg/day. To be noted: in vivo. It counts as ADME, organism-based. In a few lines:
as §4

The subject of data set [20] is Mus musculus. Kind of data set: Day of death in lethal test against herpes simplex virus type-2 at 100 mg/kg/day. Type of data set: ADME, organism-based. To be noted: in vivo. In outline:
as §5

The test system of data set [21] is Mus musculus. Kind of data set: Day of death in lethal test against herpes simplex virus type-2 at 12.5 mg/kg/day. To be noted: in vivo. It counts as ADME, organism-based. In outline: as §5
Data set [22] deals with Mus musculus. Kind of data set: Day of death in lethal test against herpes simplex virus type-2 at 25 mg/kg/day. To be noted: in vivo. It counts as ADME, organism-based. In outline:
as §5

The subject of data set [23] is Mus musculus. Kind of data set: Day of death in lethal test against herpes simplex virus type-2 at 50 mg/kg/day. It counts as ADME, organism-based. To be noted: in vivo. In outline:
as §5

For data set [24], the system named is Mus musculus. Nature of the data set: Day of death in lethal test against herpes simplex virus type-1 at 25 mg/kg/day. Type of data set: ADME, organism-based. To be noted: in vivo. In outline:
as §4

In data set [25] the test system is WI-38. Kind of data set: Tested for growth inhibition against WI-38 cells. To be noted: Homo sapiens, read-out: ID50 (the source's name). Type of data set: functional. In outline:
as §3

A value given as a limit tells only on which side of the number the result lay.

On to `O=c1[nH]c(=O)n([C@@H]2CO[C@H](CO)[C@H]2CO)cc1I`, for which the figures for the IC50 in the data set on Human betaherpesvirus 5, in the data set with Human alphaherpesvirus 1 [1] and in the data set on Human alphaherpesvirus 3 were greater than 270 µM, 140 µM and 70 µM, respectively.

Take `Nc1nc(O)c2ncn([C@@H]3CO[C@H](CO)[C@H]3CO)c2n1`: the IC50 in the data set on Human betaherpesvirus 5 was greater than 360 µM; in the data set with Human alphaherpesvirus 1 [2], 18 µM; in the data set on Human alphaherpesvirus 2 it was 180 µM; in [3], 7 µM; in the data set on Human alphaherpesvirus 1 [4] it was 180 µM; in the data set on WI-38 [7], greater than 700 µM. Besides, the results for the IC50 in the data set with Vaccinia virus and in the data set on Human alphaherpesvirus 3 were greater than 360 µM and 40 µM, respectively. Besides, the ED50 in the data set on Mus musculus [5] was determined as 84 mg/kg/day; with Mus musculus [6], 52 mg/kg/day. Moreover, the No. of survivors is recorded as 6 with Mus musculus [8]; 7 with Mus musculus [9]; 9 in the data set on Mus musculus [10]; 2 in the data set with Mus musculus [11]; 6 with Mus musculus [12]; 0 in the data set with Mus musculus [13]. For the same compound, the No. of survivors in the data set on Mus musculus [14] worked out at 9; in the data set on Mus musculus [15] it was 6. Also, the “Mean day of death” value in the data set with Mus musculus [16] was found to be 14.7; in the data set on Mus musculus [17], 9.6; in the data set on Mus musculus [18] it was 12.3; in the data set on Mus musculus [19], 10.1; in the data set with Mus musculus [20] it was 12.2; in the data set on Mus musculus [21], 10.3. In addition, the “Mean day of death” value came out at 12.5 in the data set on Mus musculus [22], 10.9 in the data set with Mus musculus [23] and 9.1 in the data set on Mus musculus [24].

Consider `Nc1nc(=O)n([C@@H]2CO[C@H](CO)[C@H]2CO)cc1I`, for which the IC50 is greater than 270 µM in the data set on Human betaherpesvirus 5, 140 µM in the data set on Human alphaherpesvirus 1 [1] and 14 µM in the data set on Human alphaherpesvirus 3.

In the case of `Nc1ncnc2c1ncn2[C@@H]1CO[C@H](CO)[C@H]1CO`, the IC50 in the data set on Human betaherpesvirus 5 came to 4 µM; in the data set with Human alphaherpesvirus 2 it was 4 µM; in [3], 4 µM; in the data set with Human alphaherpesvirus 1 [1], 8 µM; in the data set with Human alphaherpesvirus 1 [4] it was 8 µM; in the data set on WI-38 [25], 90 µM. For the same compound, the IC50 in the data set on Vaccinia virus was found to be 20 µM; in the data set with Human alphaherpesvirus 3, 4 µM.

On to `Cc1cn([C@@H]2CO[C@H](CO)[C@H]2CO)c(=O)[nH]c1=O`, for which the IC50 is greater than 400 µM with Human betaherpesvirus 5; 8 µM in [3]; 4 µM with Human alphaherpesvirus 1 [1]; greater than 400 µM in the data set on Human alphaherpesvirus 1 [4]; 20 µM in the data set with Human alphaherpesvirus 3.

The values above are taken from ChEMBL document CHEMBL1126655, “Synthesis and antiviral activity of novel isonucleoside analogs” (J Med Chem, 1993).
